rRNA inh HTS = selective bacterial rRNA inhibition in E. coli; E. coli WT GFP vs humanized-ribosome RFP mutants, fluorescence, 24 h; hits give low values; DMSO median 0, no signal -100; GFP signal change (wild-type ribosome), % (test concentration not listed); AID 720706; 1.6% of 350,000 active;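 active = significant combined selectivity score with lowered wild-type GFP, culture density cut under 30%, mutant RFP and density less affected; inactive = any of these conditions unmet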
PglD DTNB = inhibitors of Campylobacter jejuni PglD acetyltransferase; purified PglD enzyme, DTNB colorimetric CoA detection; inhibition, % at 12.5 µM; 0.098% of 360,000 active; in the data active = inhibition above about 16%, passing the limit was not always enough
RAD54 inh = RAD54 (human) branch migration inhibition; Q92698; RAD54 Holliday junction branch migration, FAM/BHQ fluorescence; inhibition, % at 10.4 µM; 0.14% of 360,000 active; AID 602329;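 active = mean normalized replicate activity at least 40 and at least half of replicates scoring 40 or more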;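 note: 0% = median of neutral control wells and 100% = median of positive control wells; inhibitors cause a drop in the FAM fluorescence signal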
RAD52 anneal inh = blocks human RAD52 DNA annealing. recombinant RAD52 DNA annealing, FRET fluorescence. inhibition, % at 18.7 µM. 0.46% of 360,000 active;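 active = every replicate showing at least 50% inhibition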
Target sequence (P43351 whole entry, looked up): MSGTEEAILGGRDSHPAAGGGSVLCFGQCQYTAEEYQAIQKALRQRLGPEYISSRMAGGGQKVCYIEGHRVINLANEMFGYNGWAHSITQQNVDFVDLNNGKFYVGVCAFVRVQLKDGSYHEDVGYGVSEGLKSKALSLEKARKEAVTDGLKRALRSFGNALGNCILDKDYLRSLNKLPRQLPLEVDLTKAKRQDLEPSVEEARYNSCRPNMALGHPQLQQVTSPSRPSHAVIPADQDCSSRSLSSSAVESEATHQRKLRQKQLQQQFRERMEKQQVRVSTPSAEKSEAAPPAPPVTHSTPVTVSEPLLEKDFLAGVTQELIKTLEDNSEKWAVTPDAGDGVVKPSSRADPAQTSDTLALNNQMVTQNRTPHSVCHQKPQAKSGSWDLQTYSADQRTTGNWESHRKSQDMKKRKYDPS
Cneo AK release = causes C. neoformans cell lysis; lysis activity, % at 15 µM; adenylate kinase release luminescence, 4 h; normalised: neutral wells 0, clomiphene wells 100; AID 651654; 0.2% of 360,000 active;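 active = mean lysis activity across replicates of at least 80%, whatever share of replicates individually reach that level; inactive = mean lysis activity below 80%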
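Test system: log-phase Cryptococcus neoformans yeast cells; Quantity: yeast cell density of 5 × 10^6 cells/mL; Buffer or medium: YPD; Doses: single compound concentration per well; Timing: 4 h at 37 °C static, read 1 h later; Measured by: AK luminescence; Read-out basis: lysis from increased AK signal; Control set: Clomiphene as positive control.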
Numbers without * were called inactive; i = inactive; x = no result given. An excerpt weighted towards active compounds, which were near 1.9% of everything screened.

SMILES	rRNA inh HTS	PglD DTNB	RAD54 inh	RAD52 anneal inh	Cneo AK release
CC(C)NC(=O)N(C)C[C@H]1Oc2ccc(NC(=O)Nc3cccc4ccccc34)cc2CC(=O)N([C@@H](C)CO)C[C@@H]1C	1.6	4.6	0.3	13.0	-7.6
CC(=O)Nc1cccc(-c2ccnc3c2CC(C(=O)Nc2ccc4c(c2)OCO4)O3)c1 (configuration not stated)	-21.9*	2.6	-3.4	-9.2	1.5
Nc1ccc(C(=O)C(=O)c2ccc(N)cc2)cc1	0.0	1.5	6.1	-12.6	-4.0
COC(=O)COc1ccccc1/C=C1/NC(=O)NC1=O	x	3.0	-3.8	x	-3.3
C[C@H]1CN([C@@H](C)CO)S(=O)(=O)c2ccc(C#CCN(C)C)cc2O[C@H]1CN(C)Cc1ccccc1	0.6	2.3	2.0	4.4	-1.0
Cc1ccc(C(CC(=O)N2CCCC2)c2ccccc2)c(O)c1 (configuration not stated)	-26.4*	1.1	-9.8	-0.2	1.3
CN1CCN(C(=O)C[C@H]2C[C@@H]3c4cc(NC(=O)CC5CC5)ccc4O[C@@H]3[C@H](CO)O2)CC1	1.2	-0.1	-3.0	5.7	-2.5
S=C(NCCCN1CCOCC1)N1CCN(c2nc(-c3ccccc3)cs2)CC1	-21.8*	0.0	-4.0	4.6	-1.0
CO[C@@H]1CN(C)C(=O)c2cc(NC(=O)C3CC3)ccc2OC[C@H](C)N(C(=O)c2ccncc2)C[C@H]1C	0.3	-1.2	4.2	17.9	102.3*
O=C(NN(c1ccccc1)c1ccccc1)c1ccc([N+](=O)[O-])o1	-28.8*	-0.9	-3.6	3.6	-0.2
Cc1ccc([N+](=O)[O-])cc1S(=O)(=O)N1CCC(C)CC1	-13.1	x	x	-2.1	x
O=C(c1cc(Cl)ccc1Cl)N1CCN(c2ccccn2)CC1	-5.2	5.1	1.8	1.0	-0.6
O=C1Nc2ccccc2Nc2ccccc21	5.6	4.7	1.1	1.8	3.9
C[C@H]1CN([C@@H](C)CO)C(=O)c2cccc(NS(=O)(=O)c3cn(C)cn3)c2O[C@@H]1CN(C)C(=O)Nc1ccccc1	4.3	-1.1	10.2	3.4	-3.0
COc1ccc2c(c1OC)C(=O)OC2Nc1nc(-c2cc3cc(Br)ccc3oc2=O)cs1 (configuration not stated)	-25.9*	-3.5	10.7	-9.7	-11.3
O=C1O[C@H](c2ccccc2)[C@H](c2ccccc2)N2[C@H]1[C@@H](C(=O)NC[C@H](O)c1ccccc1)[C@]1(C(=O)Nc3ccc(C#CCCO)cc31)[C@H]2c1ccc(OCCO)cc1	x	-9.3	-4.2	21.0	-1.6
Oc1ccc(/C=N/Nc2nc(-c3ccc(Cl)cc3)cc(C(F)(F)F)n2)cc1	-23.1*	-2.3	1.1	-4.4	0.3
CCOC(=O)CNC(=S)N(Cc1ccccc1)Cc1ccccc1F	-33.8*	x	x	-4.7	x
CN1CCC=C(C(=O)N2c3ccccc3Sc3ccc(Cl)cc32)C1	-22.0*	x	x	17.0	x
COC(=O)[C@@]1(Sc2ccc(C)cc2)CC(=O)N[C@@H]1c1ccccc1	-13.8	x	x	-6.8	x
Cc1cc2ccccn2c1C(=O)Nc1cccc(Cl)c1	-33.3*	x	x	-13.7	x
C[C@H]1CN([C@@H](C)CO)C(=O)c2cccc(NC(=O)CCCCCC(=O)Nc3ccccc3N)c2O[C@@H]1CN(C)Cc1ccccc1	-13.8	x	x	x	x
C/C=C/c1ccc2c(c1)O[C@H](CN(C)C(=O)NC1CCCC1)[C@@H](C)CN([C@@H](C)CO)S2(=O)=O	3.1	-1.9	-8.4	1.0	-13.5
O=C(NC[C@H]1[C@@H](c2ccccc2)[C@H](CO)N1C(=O)Cc1cccnc1)C1CCC1	-2.3	0.3	-2.1	x	-1.7
COc1ccc(Cn2c(=O)c3[nH]cnc3n(-c3ccc(C)cc3)c2=O)cc1	-20.4*	4.2	2.4	-7.8	-2.4
SMILES	rRNA inh HTS	PglD DTNB	RAD54 inh	RAD52 anneal inh	Cneo AK release
CCOC(=O)c1cc(-c2ccc(N)cc2)sc1N	x	-4.0	-5.6	x	-1.3
CCOC(=O)c1c2ccc(OCC(=O)NN)cc2n2ccccc12	-24.1*	x	x	-6.7	x
CC(=O)Nc1ccc2c(c1)C(=O)N(C)C[C@H](C)[C@@H](CN(C)C(=O)OC(C)(C)C)O2	-0.6	x	x	x	x
O=C(CNC(=S)N(Cc1ccccc1)Cc1ccccc1F)NCc1ccc(Cl)cc1	-26.8*	x	x	-25.4	x
COC(=O)CCC(=O)Nc1sc(Cc2ccccc2)c(C)c1C(N)=O	-0.6	x	x	-2.7	x
COc1ccc(Nc2nc(N)c([N+](=O)[O-])c(N3CCOCC3)n2)cc1	-27.8*	-9.7	0.4	-5.0	3.6
CN1C[C@H]2[C@@H](c3ccccc31)[C@H](CO)N2C(=O)Nc1cccc(F)c1	-4.2	0.9	15.7	-2.2	5.6
Cc1ccc(S(=O)(=O)N2CC(O)CC2C(=O)NCc2ccc3c(c2)OCO3)cc1 (configuration not stated)	7.6	x	1.3	-12.9	2.2
CNC(=O)C[C@H]1CC[C@H]2[C@@H](COc3ccc(NC(=O)CC(F)(F)F)cc3C(=O)N2C)O1	4.5	2.0	-5.9	x	-2.1
CO[C@@H]1CN(C)C(=O)c2ccc(NC(=O)c3ccccc3)cc2OC[C@@H](C)N(C(=O)C2CC2)C[C@@H]1C	0.4	0.3	-1.1	x	47.9
Cc1cccc(NC(=O)CN2C(=O)NC(C)(c3ccc4c(c3)OCO4)C2=O)c1 (configuration not stated)	x	0.2	-0.6	x	-3.1
Cc1cc(C(=O)NCCC2=CCCCC2)ccc1[N+](=O)[O-]	-34.8*	0.9	1.7	-17.5	10.2
CCOC(=O)c1cc2sccc2n1CCCN1C(=O)c2ccccc2C1=O	-28.1*	-1.5	8.6	-5.6	-4.4
COc1ccc2c3c([nH]c2c1)[C@H](CO)N(C(=O)C1CCOCC1)CC31CN(C)C1	4.2	x	x	x	x
COc1ccc2c3c([nH]c2c1)[C@@H](CO)N(Cc1nccs1)CC31CCN(Cc2cccnc2)CC1	-2.9	x	x	60.4*	x
O=C(CN1C(=O)NC2(CCCc3ccccc32)C1=O)c1ccccc1F (configuration not stated)	-34.8*	-8.4	-7.8	-189.0	1.9
N#C/C(=C\Nc1ccc(Cl)cn1)S(=O)(=O)c1ccccc1	-34.6*	x	x	-5.2	x
COc1ccc(-n2c(=O)c3ccccc3c3ccccc3c2=O)c(OC)c1	13.2	x	x	-13.4	x
O=C(O)c1ccccc1-c1ccc([N+](=O)[O-])cc1Cl	-12.1	x	x	0.2	x
O=C(C1CCOCC1)N1CC[C@@H]2[C@@H](CO)Nc3ccc(Br)cc3[C@@H]21	4.0	7.0	2.3	-27.1	91.4*
C/C=C/c1ccc([C@H]2[C@@H](CO)N(C(=O)CC)[C@@H]2CNC(=O)C2CC2)cc1	0.3	2.4	11.0	-51.0	91.2*
CCNC(=O)C[C@@H]1CC[C@H]2[C@@H](COc3ccc(NC(=O)Nc4cccc(Cl)c4)cc3C(=O)N2C)O1	0.1	-3.0	-3.6	2.9	1.0
CC(C)CC#Cc1cnc2c(c1)C(=O)N([C@@H](C)CO)C[C@@H](C)[C@@H](CN(C)C(=O)c1cccc(F)c1)O2	1.2	1.8	0.9	5.6	100.5*

Screens deposited in PubChem by Broad Institute.
